Source: ChEMBL document CHEMBL1124344, “5-Piperazinylalkyl-2(3H)-oxazolones with neuroleptic activity” (J Med Chem, 1989)

Legend:
Rattus norvegicus [1] = assay: Activity to evoke catalepsy in rats, by administering perorally at a dose of 20 mg/kg; assay type: functional; details: route oral, read-out: Inhibition
Outline: (§1)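 Rats fasted overnight and given oral doses in arabic gum suspension (10 mL/kg), 1 h before screening or 1 and 5 h before profile testing. Forelegs placed on a horizontal bar 7 cm high, three times at 5-min intervals. Immobility of at least 15 s counts as catalepsy. ED50 is the dose giving catalepsy in 50% of rats, by probit analysis. Parenthetical entries give the maximal dose and percent activity.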

Mus musculus [2] = assay: Antagonistic activity against amphetamine-induced Hypermobility in mice, by administering perorally at a dose of 10 mg/kg; assay type: functional; details: route oral
Outline: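 Male mice in groups of five, fasted overnight, given oral drug in arabic gum suspension (10 mL/kg) 1 or 5 h ahead. Amphetamine 4 mg/kg ip given 30 min after drug. Ten minutes later locomotion is recorded for 15 min in a photocell actophotometer. ED50 is 50% reduction versus control hypermotility, by probit analysis. Parenthetical entries give the maximal dose and percent activity.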

[3] = Lethal dose in mice (LD50) following i.p. dosing; assay type: toxicity, organism-based; details: mouse, in vivo, ip
Outline: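 Acute toxicity tested in mice by the intraperitoneal route. LD50 is the dose killing 50% of treated mice, computed by Finney probit analysis; values are approximate.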

Rattus norvegicus [4] = assay: Antagonistic activity against apomorphine-induced stereotypy in rats, by administering perorally at a dose of 20 mg/kg; assay type: functional; details: route oral
Outline: (§2)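 Male rats fasted overnight and given oral doses in arabic gum suspension (10 mL/kg) 1 h, or 1 and 5 h, before challenge. Apomorphine 3 mg/kg iv, with stereotypy observed 20 min later. ED50 is the dose inhibiting stereotypy in 50% of rats, per Janssen's method. Parenthetical entries give the maximal dose and percent activity.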

Mus musculus [5] = assay: Inhibition of spontaneous motor activity in mice, by administering perorally at a dose of 10 mg/kg; assay type: functional; details: route oral
Outline: (§3)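 Mice in groups of five were dosed orally with gum arabic suspensions at 10 mL/kg after an overnight fast, with a vehicle control group. Locomotion was counted for 10 min in a photocell activity cage, in at least two groups per dose. ED50, by probit analysis, is the dose giving 50% inhibition against controls.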

Rattus norvegicus [6] = assay: Activity to evoke catalepsy in rats, by administering perorally at a dose of 40 mg/kg; assay type: functional; details: route oral; outline: as §1
Mus musculus [7] = assay: Inhibition of spontaneous motor activity in mice, by administering perorally at a dose of 40 mg/kg; assay type: functional; details: route oral
Outline: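 Mice fasted overnight, then dosed orally with compound (weighed as base) suspended in arabic gum, 10 mL/kg, with vehicle controls; 1 h pretreatment for screening tests, 1 or 5 h for others. Groups of five; locomotor activity counted 10 min in photocell activity cage, at least two groups per dose. ED50 = dose giving 50% inhibition versus controls, by probit analysis.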

Mus musculus [8] = assay: Inhibition of amphetamine-induced hypermobility in mice following p.o. administration.; assay type: functional; details: po
Outline: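 Compounds were given orally to male mice (gum arabic suspension, 10 mL/kg, fasted) in groups of five. Amphetamine 4 mg/kg ip followed 30 min later. After another 10 min, motility was recorded for 15 min with a photocell actophotometer. ED50, by probit analysis, is the dose giving 50% reduction against controls.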

Rattus norvegicus [9] = assay: Antagonistic activity against apomorphine-induced stereotypy in rats, by administering perorally at a dose of 40 mg/kg; assay type: functional; details: route oral; outline: as §2
Mus musculus [10] = assay: Inhibition of spontaneous motor activity in mice, by administering perorally; assay type: functional; details: po; outline: as §3
Rattus norvegicus [11] = assay: Antagonistic activity against apomorphine-induced stereotypy in rats, by administering perorally; assay type: functional; details: po; outline: as §2
Rattus norvegicus [12] = assay: Activity to evoke catalepsy in rats, by administering perorally at a dose 150 mg/kg; assay type: functional; details: route oral; outline: as §1
Rattus norvegicus [13] = assay: Activity to evoke catalepsy in rats, by administering perorally at a dose of 150 mg/kg; assay type: functional; details: route oral; outline: as §1
Rattus norvegicus [14] = assay: Antagonistic activity against apomorphine-induced stereotypy in rats, by administering perorally at a dose of 400 mg/kg; assay type: functional; details: route oral; outline: as §2

| Structure (SMILES) | percent of rats showing catalepsy at 20 mg/kg (Rattus norvegicus [1]) [%] | inhibition in vivo at 10 mg/kg (Mus musculus [2]) [%] | LD50 [3] [mg/kg] | inhibition in vivo at 20 mg/kg (Rattus norvegicus [4]) [%] | inhibition in vivo at 10 mg/kg (Mus musculus [5]) [%] | inhibition in vivo at 40 mg/kg (Rattus norvegicus [6]) [%] | inhibition in vivo at 40 mg/kg (Mus musculus [7]) [%] | ED50 (Mus musculus [8]) [mg/kg] | inhibition in vivo at 40 mg/kg (Rattus norvegicus [9]) [%] | ED50 (Mus musculus [10]) [mg/kg] | ED50 (Rattus norvegicus [11]) [mg/kg] | inhibition in vivo at 150 mg/kg (Rattus norvegicus [12]) [%] | inhibition in vivo at 150 mg/kg (Rattus norvegicus [13]) [%] | inhibition in vivo at 400 mg/kg (Rattus norvegicus [14]) [%] |
| --- | --- | --- | --- | --- | --- | --- | --- | --- | --- | --- | --- | --- | --- | --- |
| Oc1nc(-c2ccc(-c3ccccc3)cc2)c(CCN2CCN(c3ccccc3)CC2)o1 | 0 | 33 | 750 | 0 | 32 | – | – | – | – | – | – | – | – | – |
| Oc1nc(-c2ccc(F)cc2)c(CCN2CCN(c3ccc(Cl)cc3Cl)CC2)o1 | – | – | 1000 | – | – | 0 | 45 | 23.9 | 0 | – | – | – | – | – |
| CCn1c(-c2ccc(F)cc2)c(CCN2CCN(c3ccccc3)CC2)oc1=O | – | – | 750 | – | – | – | – | 17 | – | 15.4 | 75 | 0 | – | – |
| Oc1nc(-c2ccc(Cl)cc2)c(CCN2CCN(c3ccccc3)CC2)o1 | – | – | > 1000 | – | – | – | – | 4.7 | – | 3 | – | – | 0 | 0 |
